# Lung fibro prol = blocks proliferation of human lung fibroblasts; LL 47 human lung fibroblast viability, ATP luminescence; active compounds read low; AID 719; 85,000 tested, 1.1% active; viability, % at 10 µM;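 active = viability at or below 50% in the single dose screen; inactive = viability above 50%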;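 also: compound exposure lasted 72 h before the ATP readout; 100% = median luminescence of untreated cell-only wells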
#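 Signal: luminescent ATP detection, CellTiter-Glo; assay system: LL 47 human lung fibroblasts; input: 1,150 cells/well; incubation: overnight cell rest, 72 h compound treatment at 37 °C; measure: % viability versus median cells-only luminescence; medium: IMEM growth medium with 15% fetal bovine serum; dosing: compound addition at 0.1% DMSO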
# HCT116 PTEN-null = PTEN-deleted cell growth suppression; viability, % at 10 µM; HCT116 PTEN-null viability, CellTiter-Glo, 60 h; active compounds read low; 140,000 tested, 1.2% active;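 active = viability at or below a set limit, 4 SD under the median of all tested compounds, cut at about 3.7% in these data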;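 also: PTEN knockout HCT116 line with beta catenin targeted HCT116 as companion control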
# H69AR inhibit = growth inhibitors of human H69AR lung tumor cells; H69AR lung tumor viability, ATP luminescence, 72 h; active compounds read low; viability, % at 10 µM; 85,000 tested, 6% active; AID 598;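 active = viability at or below 40%; inactive = viability above 40%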;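 also: multidrug resistant small cell line overexpressing MRP-1 efflux transporter; 100% = mean luminescence of untreated control wells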
# HUVEC inhibit = blocks proliferation of human endothelial cells. HUVEC proliferation, CellTiter-Glo luminescence, 72 h; active compounds read low. viability, % at 10 µM (by protocol). 86,000 tested, 1.1% active;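 active = viability at or below 30%; inactive = viability above 30%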;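 also: 100% = median luminescence of DMSO-only cell control wells on each plate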
# HCT116 bCat-KO = beta-catenin-lacking colon tumor cell growth suppression. viability, % at 10 µM. 140,000 tested, 1.5% active. HCT116 beta-catenin knockout viability, CellTiter-Glo, 60 h; active compounds read low. AID 818;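 active = viability at or under a set limit, the compound median less 4 SD, cut at about 6% in these data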;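 also: 0% = Hyamine 1622 control at 20 µM and 100% = untreated cell control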
# Active calls of the source: *; x = no result shown. Many of the other results were omitted from the sample, so hits are more common in it than they were.
SMILES,Lung fibro prol,HCT116 PTEN-null,H69AR inhibit,HUVEC inhibit,HCT116 bCat-KO
COc1cc(C(=O)Nc2cccc(-c3nc4cc(C)ccc4o3)c2)cc(OC)c1OC,94,73,28*,57,76
O=C(Nc1cccc(C(F)(F)F)c1)c1ccc2nc(-c3ccco3)c(-c3ccco3)nc2c1,113,98,32*,59,102
CN1C2C=C3C(C#N)=C(N)C(C#N)(C#N)[C@@H](c4cccs4)C3C1CC2 (some centres not stated),90,93,75,94,94
CC(C)c1nnc(NC(=O)c2c(O)c3cccc4c3n(c2=O)CC4)s1,96,x,28*,86,x
COC(=O)c1ccc(CSc2nnc(NC(=O)c3cc4c(s3)CCCC4)s2)cc1,106,51,7.6*,78,44
CC(=O)Nc1sc2c(c1CN1CCN(C)CC1)CCCC2,94,82,89,98,90
N/N=C(\c1ccccc1)C12CN3CN(CN(C3)C1)C2,x,94,x,x,93
CCN1C/C(=C/c2cccc([N+](=O)[O-])c2)C(=O)/C(=C/c2cccc([N+](=O)[O-])c2)C1,x,1.6*,x,x,1.7*
CNC(=S)N/N=C(\C)c1ccc(N2CCOCC2)cc1,x,1.3*,x,x,4.8*
FC(F)(F)c1nnc(-c2ccccc2)nc1Sc1ccc(Cl)cc1,x,84,x,x,87
CCN(Cc1ccccc1)C(c1cc2ccc(C)cc2[nH]c1=O)c1nnnn1CCOC (configuration not stated),89,95,88,90,95
N#C/C(=C\c1ccc(N2CCOCC2)o1)c1ccccc1,x,65,x,x,57
Cc1ccc(S(=O)(=O)Nc2ccc(-c3nc4cc(NS(=O)(=O)c5ccc(C)cc5)ccc4o3)cc2)cc1,x,21,x,x,28
O=C(Nc1nc2ccccc2s1)c1ccc(Cl)s1,105,83,79,98,85
N/C(=N\c1nc2ccccc2o1)NC(=O)c1ccccc1NC(=O)c1ccccc1,70,85,27*,70,72
COc1ccc(/C=C(/NC(=O)c2ccccc2)c2nc3ccccc3[nH]2)cc1OC,x,98,x,x,86
Cc1ccc(NC(=O)NCCCc2ccccc2)cc1,x,90,x,x,104
CCOC(=O)c1nn(-c2ccccc2C)c2nc(-c3ccc(Cl)cc3)c(C#N)c(=O)n12,x,2.1*,x,x,1.7*
Cc1ccc(/C=C2/C(=O)N=C(N)N2C)s1,x,95,x,x,108
NCCc1ccc(O)c(O)c1,x,22,x,x,5.8*
COC(=O)c1[nH]c2c(c1C)C(=O)CC(c1cc(OC)ccc1OC)C2 (configuration not stated),52,36,22*,50,36
Cc1c(Br)cc(C(=O)OC2CCN(C)CC2)c(C)c1C,91,83,3.8*,78,76
S=c1[nH]nc(COc2ccc(Cl)cc2)n1C1CCCCC1,88,90,64,89,90
COc1ccc2[nH]c(=O)c(CN(Cc3ccco3)C(c3nnnn3Cc3ccccc3)C(C)C)cc2c1 (configuration not stated),79,3.1*,47,58,6
CC1CCC/C(=N\NC(=O)c2ccncc2)C1 (configuration not stated),x,106,x,x,90
SMILES,Lung fibro prol,HCT116 PTEN-null,H69AR inhibit,HUVEC inhibit,HCT116 bCat-KO
CCOC(=O)c1[nH]c(C)c(C(=O)c2ccc(C)cc2)c1C,46*,x,29*,41,14
Cc1ccc2cc(CN(Cc3ccco3)C(=O)c3cccs3)c(=O)[nH]c2c1,54,13,21*,61,12
COc1cc(C(=O)Nc2ccccc2-c2nnn(CC(N)=O)n2)cc(OC)c1OC,x,108,x,x,104
O=C(CSc1nnc(-c2ccco2)c(-c2ccco2)n1)Nc1ccccc1,95,95,71,95,90
O=C(/C=C/c1ccc(Br)cc1)c1ccco1,x,0.8*,x,x,1.0*
Cc1ccc(NCC(=O)NNC2=NCCC2)c(C)c1,x,95,x,x,93
CCOC(=O)c1[nH]c2ccc(OC)cc2c1NC(=O)c1nonc1C,102,100,94,100,95
CN1CCc2nc3sc(C(=O)C45CC6CC(CC(C6)C4)C5)c(N)c3cc2C1,x,0.6*,x,x,3.5*
CC(C)n1c(SCC(=O)Nc2nc3c(s2)CCCC3)nc2c1c(=O)n(C)c(=O)n2C,93,71,34*,79,67
O=S(=O)(CCSc1nc2ccccc2o1)c1nc2ccccc2s1,6.2*,3.5*,95,12*,5.1*
CCOc1ccccc1NC(=S)N(Cc1cc2ccc(C)cc2[nH]c1=O)CC1CCCN1CC (configuration not stated),x,1.2*,x,x,2.5*
CCOc1ccc(-c2[nH]ncc2-c2ccc(OC)c(OC)c2)c(O)c1,59,25,14*,67,22
CC(C)Cn1c(C(C)C)nc([N+](=O)[O-])c1S(=O)(=O)c1ccc(F)cc1,x,2.4*,x,x,2.1*
Cc1c(Cl)ccc2c1NC(=O)[C@]21N[C@@H](Cc2ccccc2)[C@H]2C(=O)N(c3ccc(F)cc3)C(=O)[C@H]21,89,43,19*,67,52
Cc1ccc(S(=O)(=O)N2CCOCC2)cc1C(=O)N1c2ccccc2Sc2ccccc21,x,58,x,x,56
COC(=O)c1cc(OC)c(OC)cc1NC(=O)c1ccccc1,99,60,39*,71,21
CC1(C)CC(=O)C2=C(C1)Oc1nc3ccccc3cc1C2C(C#N)C#N (configuration not stated),17*,6,1.6*,50,9
CCOc1ncccc1C(=O)Nc1cccc(C(=O)Nc2cccc(S(=O)(=O)CCO)c2)c1,93,79,30*,71,84
Cn1c(=O)[nH]c(=O)c2c1nc(CN1CCN(c3cccc(Cl)c3)CC1)n2CCc1ccccc1,85,74,2.8*,73,79
COc1ccccc1NC(c1cccnc1)c1ccc2cccnc2c1O (configuration not stated),x,49,x,x,49
COc1ccc(Cn2c(SCc3ccccc3C)nc3cc(OC)c(OC)cc3c2=N)cc1,x,1.1*,x,x,1.6*
COc1ccc(NC(=O)CN2CCC(Cc3ccccc3)CC2)cc1S(=O)(=O)N1CCOCC1,x,89,x,x,93
COc1ccc(NC(=O)CSc2ncnc3c2sc2ccccc23)c(OC)c1,x,2.2*,x,x,2.2*
CCOC(=O)c1[nH]c(C)c(C(=O)Nc2ccccc2F)c1C,64,20,23*,56,23
CNc1ccc(Br)cc(C(=O)/C=C/c2cccc(OC)c2)c1=O,8.8*,25,-0.2*,22*,24
SMILES,Lung fibro prol,HCT116 PTEN-null,H69AR inhibit,HUVEC inhibit,HCT116 bCat-KO
Nc1ccc(O)c(-c2nc3ccccc3s2)c1,82,3.4*,97,74,8
COc1cc2[nH]c(=O)n(CCCCCC(=O)N3CCN(c4ccccc4)CC3)c(=O)c2cc1OC,97,68,65,66,80
CCN(CC)c1ccc2cc(C(=O)Nc3ccccn3)c(=O)oc2c1,96,100,93,94,99
Cc1ccc(C(=O)N/C(=C\c2ccc(Cl)cc2)C(=O)NCC2CCCO2)cc1 (configuration not stated),x,96,x,x,91
Cc1nc(C)c2c(=O)cc(-c3ccccc3)[nH]c2n1,61,30,31*,57,27
COc1cccc(-c2cc(C(=O)Nc3cccnc3)no2)c1,85,88,96,57,78
COC(=O)c1[nH]c2cc(OC)ccc2c1NC(=O)c1nonc1C,88,76,30*,90,72
CCOc1ccc2[nH]c(=O)c(CN(Cc3ccc(C)cc3)C(=O)N3CCCC3)cc2c1,89,81,33*,90,93
COc1ccccc1/C=C/C(=O)c1c2c(c(C)[nH]c1=O)CCCC2,x,3.2*,x,x,5.4*
CCOc1ccc(C2Nc3cccc4cccc(c34)N2)cc1OC,93,63,91,77,54
